Screening data from PubChem.
In the library only some 4.1% were active in any assay of this set; here they are far more common.
XBP1 UPR activ = activators of adaptive arm of unfolded protein response (XBP1). actives 0.33% (n = 330,000). CHO-XBP1 luciferase reporter, IRE1-XBP1 UPR activation, luminescence; percent of tunicamycin response, DMSO as zero. activation, % at 20 µM;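 active means versus positive control, 20 µM dose yields 30% or more activation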;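 further: 100% = tunicamycin at 10 µg/mL and 0% = DMSO only wells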
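incubation = overnight seeding at 37 °C, 6 h compound treatment at 37 °C | assay system = CHO-XBP1 cells stably carrying IRE1-XBP1-driven luciferase reporter | input = 1000 cells per well | detection = luciferase luminescence | dosing = single point, 20 µM final compound, 1% DMSO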
CHOP UPR activ = apoptotic UPR (CHOP) activation; CHO-CHOP luciferase reporter, luminescence; percent of tunicamycin response over DMSO baseline; activation, % at 10 µM; actives 0.34% (n = 330,000);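 active means at 10 µM dose, activation of 40% or more, normalized to positive control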;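 further: 100% = tunicamycin at 10 µg/mL and 0% = DMSO alone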
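Test system: CHO-CHOP cells, stable luciferase reporter of PERK-eIF2a-CHOP signalling | Quantity: 500 CHO-CHOP cells per well | Buffer or medium: F12 plus 10% serum | Compound dosing: 10 µM single point, 0.5% DMSO | Schedule: 6 h compound treatment, 37 °C | Signal: Luciferase luminescence | Control set: Tunicamycin high control, DMSO low control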
UBC13 polyUb = human UBC13 polyubiquitination inhibition; inhibition, % at 20 µM; UBC13 polyubiquitin chain formation, TR-FRET; P61088; actives 0.47% (n = 330,000); in the data active means inhibition above about 45%, passing the limit was not always enough
Apaf1 inhib = inhibitors of human Apaf-1 apoptosome; O14727; reconstituted apoptosome caspase-3 activity, DEVD-Rh110 fluorescence; inhibition, % at 20 µM; actives 0.71% (n = 330,000); AID 489030; active means inhibition of at least 40% at 20 µM;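 further: plate controls were DMSO wells for no effect and DEVD-CHO caspase inhibitor wells for full effect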
Target sequence (O14727 whole entry, looked up): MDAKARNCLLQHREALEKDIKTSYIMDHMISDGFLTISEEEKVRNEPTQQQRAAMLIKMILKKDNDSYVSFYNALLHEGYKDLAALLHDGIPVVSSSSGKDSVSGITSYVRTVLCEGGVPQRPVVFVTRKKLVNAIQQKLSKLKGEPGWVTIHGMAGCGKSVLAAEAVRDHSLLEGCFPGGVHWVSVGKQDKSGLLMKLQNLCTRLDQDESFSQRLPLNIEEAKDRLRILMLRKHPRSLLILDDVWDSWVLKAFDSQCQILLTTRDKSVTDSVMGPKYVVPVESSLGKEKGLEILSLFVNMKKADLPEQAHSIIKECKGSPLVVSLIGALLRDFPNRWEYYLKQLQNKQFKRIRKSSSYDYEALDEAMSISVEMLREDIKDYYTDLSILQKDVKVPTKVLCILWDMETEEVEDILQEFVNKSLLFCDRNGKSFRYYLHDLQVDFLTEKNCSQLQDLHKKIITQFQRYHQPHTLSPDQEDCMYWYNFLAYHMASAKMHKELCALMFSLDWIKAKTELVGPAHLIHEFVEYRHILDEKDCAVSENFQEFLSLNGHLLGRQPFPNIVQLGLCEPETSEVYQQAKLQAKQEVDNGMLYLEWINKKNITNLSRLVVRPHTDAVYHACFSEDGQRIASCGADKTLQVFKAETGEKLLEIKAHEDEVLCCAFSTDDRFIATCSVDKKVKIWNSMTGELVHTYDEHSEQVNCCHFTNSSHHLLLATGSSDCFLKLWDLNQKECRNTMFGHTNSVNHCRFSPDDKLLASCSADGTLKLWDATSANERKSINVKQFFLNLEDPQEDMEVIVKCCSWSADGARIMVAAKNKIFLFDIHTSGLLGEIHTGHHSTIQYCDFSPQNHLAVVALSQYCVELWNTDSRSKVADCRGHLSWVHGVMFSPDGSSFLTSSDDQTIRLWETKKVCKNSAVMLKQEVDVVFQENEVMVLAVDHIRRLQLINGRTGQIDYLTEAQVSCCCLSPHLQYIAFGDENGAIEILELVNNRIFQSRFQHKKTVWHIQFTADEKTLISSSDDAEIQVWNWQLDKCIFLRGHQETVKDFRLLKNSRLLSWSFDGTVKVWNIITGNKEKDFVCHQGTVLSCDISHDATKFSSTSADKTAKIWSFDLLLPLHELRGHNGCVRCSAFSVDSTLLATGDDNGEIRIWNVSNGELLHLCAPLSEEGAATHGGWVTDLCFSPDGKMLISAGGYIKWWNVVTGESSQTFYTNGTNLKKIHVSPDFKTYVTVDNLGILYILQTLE
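detection = Rh110 fluorescence intensity | test system = biochemical Apaf-1 apoptosome reconstitution | also added = cytochrome c and DEVD-Rh110 substrate | schedule = 30 min plus 50 min, RT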
Mdm2 MdmX PPI = human Mdm2/MdmX binding inhibition | actives 3% (n = 330,000) | O15151+Q00987 | SaOS-2 split-luciferase Mdm2/MdmX complementation, luminescence | inhibition, % at 8 µM;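 active means inhibition of at least 50% at 8 µM in the primary screen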
Mdm2 MdmX conf = confirmation of human Mdm2/MdmX interaction inhibitors; shares compounds with Mdm2 MdmX PPI; Mdm2-MdmX binding, luminescent assay; inhibition, % at 8 µM; actives 55% (n = 10,000); in the data active means inhibition above about 40%
Full FLuc ctr = inhibits full-length luciferase, flagging false Mdm2/MdmX hits; shares compounds with Mdm2 MdmX PPI; SaOS-2 full-length luciferase counterscreen, luminescence; inhibition, % at 8 µM; actives 77% (n = 6,200);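 active means mean inhibition at 8 µM reaching about 37%, which flags the compound as non-specific, limit read from the data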;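 further: p53-null SaOS-2 cells with luciferase driven by a doxycycline-inducible promoter; compound on cells about two nights before reading with doxycycline added after day one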
Starred values were filed as active, the others as inactive; nt = not tested or not shown.

SMILES	XBP1 UPR activ	CHOP UPR activ	UBC13 polyUb	Apaf1 inhib	Mdm2 MdmX PPI	Mdm2 MdmX conf	Full FLuc ctr
CC(=O)c1cccc(NC(=O)Nc2ccc3c(c2)N(C)C(=O)CS3)c1	-2.8	1.8	3.2	18.4	51.2*	19.5	nt
CC1=C(C(=O)OCc2ccc3c(c2)OCO3)C(c2ccc(Cl)cc2)NC(=O)N1 (configuration not stated)	1.4	-2.3	11.5	19.6	84.3*	91.5*	51.2*
NC(=O)c1sc2nnc(-c3ccccc3)c(-c3ccccc3)c2c1N	2.2	-1.0	-2.4	-12.6	47.3	nt	nt
COC(=O)C(Cc1ccccc1)OS(N)(=O)=O (configuration not stated)	1.0	-1.0	-1.5	-2.5	-1.0	nt	nt
Cc1ccc(CNC(=O)c2cc3cc(Br)ccc3oc2=N)cc1	-1.8	1.0	-3.3	19.7	14.9	nt	nt
CCOc1cc(S(=O)(=O)N2CCC(Cc3ccccc3)CC2)c(OCC)cc1-n1cnnn1	2.9	0.4	-8.4	7.0	6.8	nt	nt
N#Cc1c(N2CCCCC2)nc(N2CCCCC2)c2c1CCN(Cc1ccccc1)C2	-3.2	0.3	13.5	1.3	52.9*	24.2	nt
O=C(N/N=C1/CC2CCC1C2)c1cc2ccccc2cc1O (configuration not stated)	2.7	4.3	2.9	-0.2	51.9*	40.8*	83.0*
S=c1sc2ccccc2n1CCc1ccncc1	1.7	0.1	-0.8	7.3	13.2	nt	nt
CCc1ccc(Nc2n[n+](-c3ccccc3)c(-c3ccc(N(CC)CC)cc3)s2)cc1	13.3	29.5	-51.9	36.4	87.2*	52.8*	44.0*
Cc1cccc(C(=O)NC(=S)NNC(=O)c2ccccc2Cl)c1	0.4	-1.8	-36.8	-0.7	28.2	nt	nt
CCc1ccccc1NC(=O)NNC(=O)c1ccc2ccccc2c1O	-5.1	2.3	9.8	7.0	18.3	nt	nt
CCN(CC)CCN(C(=O)c1ccc2c(c1)CCCC2)c1nc2c(C)cccc2s1	-1.9	2.6	7.9	30.9	32.2	nt	nt
O=C(Nc1nc(-c2ccccc2)cs1)c1ccc(N2CCOCC2)c([N+](=O)[O-])c1	-3.1	0.4	-11.1	-45.5	54.5*	52.0*	56.1*
CCOC(=O)N1CCN(S(=O)(=O)c2cc(-c3nn4c(C)nnc4c4ccccc34)ccc2C)CC1	-1.4	-3.5	1.9	31.0	58.5*	6.0	nt
COc1ccccc1C(=O)NC(CCSC)C(=O)NNC(=O)c1ccncc1 (configuration not stated)	-2.7	-0.9	0.4	4.1	11.8	nt	nt
CCc1nc(N2CCN(C(=O)CCl)CC2)c2c3c(sc2n1)CC(C)CC3 (configuration not stated)	-3.1	12.9	31.2	18.9	100.3*	10.9	nt
CN(C)c1ccc([C@@H]2[C@@H]([N+](=O)[O-])[C@H]3C=Cc4ccccc4N3[C@H]2C(=O)c2ccc(Cl)cc2)cc1	-1.1	4.1	-88.1	29.4	11.5	nt	nt
CCn1c(/C=C/Nc2ccccc2)[n+](CC)c2cc(Cl)c(Cl)cc21	-0.1	-0.2	8.2	13.8	97.5*	27.5	nt
CCCCn1c(-c2ccc(F)c(F)c2)nc2cc3[nH]c(=O)c(C(C)C)nc3cc21	9.7	3.5	18.2	22.2	34.4	nt	nt
CC(=O)/C(C#N)=C1\NC(=O)C(Cc2ccccc2C)S1 (configuration not stated)	0.1	1.2	-5.0	-21.5	83.0*	70.0*	40.7*
Cc1ccc2c(c1)CCCN2C(=O)CCc1nc2ccccc2c(=O)[nH]1	1.3	0.8	-5.0	7.6	53.2*	59.6*	49.0*
CCc1ccc2oc(C(=O)NCC(c3ccc(OC)cc3)N3CCCCC3)c(C)c2c1 (configuration not stated)	-0.2	-0.7	19.3	20.3	38.4	nt	nt
CCCCNc1c(-c2ccc(OC)c(SC(C)CC)c2)nc2ccc(C)cn12 (configuration not stated)	-9.9	-6.4	36.9	38.4	88.6*	36.6	nt
COc1cc(C(=O)NC2CCCc3ccccc32)cc(OC)c1C (configuration not stated)	-6.4	0.8	12.1	29.3	23.7	nt	nt
COc1ccccc1NC(=S)N=Nc1c(O)[nH]c2ccc(Br)cc12	5.2	8.5	-17.8	-15.8	70.4*	74.7*	56.6*
